This is an account of results in ChEMBL document CHEMBL2046280, “Discovery of the novel potent and selective FLT3 inhibitor 1-{5-[7-(3- morpholinopropoxy)quinazolin-4-ylthio]-[1,3,4]thiadiazol-2-yl}-3-p-tolylurea and its anti-acute myeloid leukemia (AML) activities in vitro and in vivo” (J Med Chem, 2012).

For data set [1], the system named is MV4-11. Description: Cytotoxicity against FLT3-dependent human MV4-11 cells after 72 hrs by MTT assay. The class given is functional, cell-based. The conditions noted are these: MV4-11, 72 h. The procedure, abridged: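 Leukemia cells at 1−4 × 10⁴ per well were exposed to increasing inhibitor concentrations for 72 h at 37 °C. MTT was then added for 2−4 h, and cells were lysed with 20% acidified SDS. OD read at 570 nm. Viability relative to 0.1% DMSO controls; triplicate. MV4-11 grown in IMDM, others in RPMI 1640 or DMEM with 10% FBS.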
A general note: Tetrazolium dyes change colour on reduction, which living cells bring about.

In data set [2] the test system is HCT-116. The data set is described as follows: Cytotoxicity against FLT3-independent human HCT116 cells after 72 hrs by MTT assay. Format: functional, cell-based. The following applies: HCT-116, 72 h. The procedure, abridged:
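Adherent lines at 2−5 × 10³ cells/well were allowed to settle 24 h, then the medium was replaced with serial inhibitor dilutions for 72 h. MTT was added for 2−4 h, followed by dissolution in 100% DMSO. OD read at 570 nm. Viability relative to 0.1% DMSO controls; triplicate. Grown in RPMI 1640 or DMEM with 10% FBS, 5% CO₂, 37 °C.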

Data set [3] addresses T1, Receptor-type tyrosine-protein kinase FLT3 (Homo sapiens, UniProt P36888).
T1 sequence (P36888 whole entry): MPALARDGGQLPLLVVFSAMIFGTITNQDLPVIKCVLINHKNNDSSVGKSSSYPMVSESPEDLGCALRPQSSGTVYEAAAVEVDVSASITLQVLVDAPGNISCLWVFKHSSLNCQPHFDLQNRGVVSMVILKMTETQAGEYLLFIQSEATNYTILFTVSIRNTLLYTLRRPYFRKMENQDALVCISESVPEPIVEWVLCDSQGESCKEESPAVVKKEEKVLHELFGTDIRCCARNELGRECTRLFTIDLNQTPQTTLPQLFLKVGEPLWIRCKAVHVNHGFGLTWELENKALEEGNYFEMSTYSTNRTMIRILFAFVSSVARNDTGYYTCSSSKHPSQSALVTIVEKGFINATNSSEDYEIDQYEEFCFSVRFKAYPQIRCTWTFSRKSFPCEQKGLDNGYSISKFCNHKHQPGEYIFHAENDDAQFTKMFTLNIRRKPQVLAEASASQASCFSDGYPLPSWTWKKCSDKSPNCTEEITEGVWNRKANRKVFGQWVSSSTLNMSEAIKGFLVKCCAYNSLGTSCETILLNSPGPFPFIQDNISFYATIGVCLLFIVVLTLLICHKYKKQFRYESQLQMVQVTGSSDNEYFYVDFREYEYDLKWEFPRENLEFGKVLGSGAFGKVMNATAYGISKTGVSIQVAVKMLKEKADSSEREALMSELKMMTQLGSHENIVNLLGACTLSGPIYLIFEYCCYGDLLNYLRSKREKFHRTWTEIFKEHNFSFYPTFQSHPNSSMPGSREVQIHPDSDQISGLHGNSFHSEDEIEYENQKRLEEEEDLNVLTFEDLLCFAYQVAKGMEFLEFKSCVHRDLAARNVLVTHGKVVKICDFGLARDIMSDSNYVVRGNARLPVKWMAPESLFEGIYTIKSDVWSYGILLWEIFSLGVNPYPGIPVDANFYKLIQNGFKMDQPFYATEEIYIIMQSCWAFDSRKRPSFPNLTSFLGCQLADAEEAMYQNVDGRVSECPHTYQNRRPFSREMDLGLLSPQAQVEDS
Description: Inhibition of human FLT3. The procedure, abridged:
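Human FLT3 kinase assayed across a dose−response series at 200 μM ATP.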

The subject of data set [4] is MV4-11. Description: Antitumor activity against human MV4-11 cells xenografted in NOD-SCID mouse assessed as tumor growth inhibition at 50 mg/kg, ip once daily for 21 days measured every 3 days. The following applies: MV4-11, ip, route intraperitoneal, read-out: GI. The class given is functional. Background: In xenograft studies the graft and the host belong to different species.

Data set [5] is described as follows: Cmax in Sprague-Dawley rat at 40 mg/kg, ip. The class given is ADME, organism-based. Set-up: dose 40 mg/kg, route intraperitoneal. The following applies: in vivo. The method in brief: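 Male Sprague−Dawley rats (200−250 g), n = 3, fasted overnight, with a femoral-vein catheter for blood sampling. Single 40 mg/kg ip dose; plasma drug levels measured by LC-MS/MS.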

As for `COCCOc1cc2ncnc(Sc3nc(CC(=O)Nc4ccc(C(F)(F)F)cc4)cs3)c2cc1OCCOC`, the IC50 in data set [1] was 2880 nM; in data set [2] it was over 10000 nM.

With `COCCOc1cc2ncnc(Sc3nnc(NC(=O)Nc4ccc(C)cc4)s3)c2cc1OCCOC`, the IC50 is 22 nM in data set [1] and over 10000 nM in data set [2].

For the compound `COc1cc2ncnc(Sc3nncs3)c2cc1OC`, the IC50 was 9 nM in data set [3], 1200 nM in data set [1] and over 10000 nM in data set [2].

As for `COc1cc2ncnc(Sc3nc(C)c(CC(=O)Nc4cc(Cl)cc(Cl)c4)s3)c2cc1OC`, the IC50 was 1400 nM in data set [1] and over 10000 nM in data set [2].

Take `COCCOc1cc2ncnc(Sc3nc(CC(=O)Nc4cc(C)cc(C)c4)cs3)c2cc1OCCOC`: the IC50 was 9040 nM in data set [1] and over 10000 nM in data set [2].

For the compound `COCCOc1cc2ncnc(Sc3nnc(NC(=O)Nc4ccc(C(F)(F)F)cc4)s3)c2cc1OCCOC`, the 50% inhibitory concentration (IC50) is 300 nM in data set [1] and over 10000 nM in data set [2].

In data set [1], `CCN(CC)CCNC(=O)c1c(C)[nH]c(/C=C2\C(=O)Nc3ccc(F)cc32)c1C` [SUNITINIB] displayed an IC50 of 3 nM.

For `COCCOc1cc2ncnc(Sc3nc(C)c(CC(=O)Nc4cccc(Cl)c4)s3)c2cc1OCCOC`, the IC50 in data set [1] is 210 nM; in data set [2], over 10000 nM.

For the compound `COc1cc2c(Sc3nccs3)ncnc2cc1OCCN1CCOCC1`, the results for the IC50 in data set [1] and in data set [2] were 3000 nM and over 10000 nM, respectively.

Regarding `O=C(Nc1ccccc1)Nc1nnc(Sc2ncnc3cc(OCCCN4CCOCC4)ccc23)s1`, the IC50 in data set [1] was 10 nM; in data set [2] it was over 10000 nM.

As to `COCCOc1cc2ncnc(Sc3nccs3)c2cc1OCCOC`, the IC50 in data set [1] was 1400 nM; in data set [2] it was over 10000 nM.

As to `COc1cc2ncnc(Sc3nc(C)c(CC(=O)Nc4ccc(NC(C)=O)cc4)s3)c2cc1OC`, the IC50 is over 5000 nM in data set [1] and over 10000 nM in data set [2].

Turning to `COc1cc2c(Sc3nccs3)ncnc2cc1OCCN1CCCCC1`, the values for the IC50 in data set [1] and in data set [2] were 1500 nM and over 10000 nM, respectively.

Turning to `O=C(Nc1cccc(Cl)c1)Nc1nnc(Sc2ncnc3cc(OCCCN4CCOCC4)ccc23)s1`, the IC50 in data set [1] is 12 nM; in data set [2] it was over 10000 nM.

As for `COCCOc1cc2ncnc(Sc3nnc(NC(=O)Nc4cccc(Cl)c4)s3)c2cc1OCCOC`, the values for the IC50 in data set [1] and in data set [2] were 20 nM and over 10000 nM, respectively.

Consider `COCCOc1cc2ncnc(Sc3nnc(NC(=O)Nc4cccc(F)c4)s3)c2cc1OCCOC`, for which the IC50 in data set [1] was 400 nM; in data set [2], over 10000 nM.

Regarding `COc1cc2ncnc(Sc3nccs3)c2cc1OCCN1CCCC1`, the half-inhibitory concentration (IC50) in data set [1] is 1240 nM; in data set [2], over 10000 nM.

Regarding `COCCOc1cc2ncnc(Sc3nncs3)c2cc1OCCOC`, the concentration for half-maximal inhibition (IC50) in data set [1] was 1350 nM; in data set [2], over 10000 nM.

For the compound `C=CC(=O)Nc1nnc(Sc2ncnc3cc(OCCCN4CCOCC4)ccc23)s1`, the 50% inhibitory concentration (IC50) is 6000 nM in data set [1] and over 10000 nM in data set [2].

For `C#Cc1cccc(NC(=O)Nc2nnc(Sc3ncnc4cc(OCCCN5CCOCC5)ccc34)s2)c1`, the IC50 was 6 nM in data set [3], 0.3 nM in data set [1] and over 10000 nM in data set [2]. Moreover, the inhibition in vivo at 50 mg/kg in data set [4] is under 50%. This compound also came in with a peak concentration (Cmax) in data set [5] of 2740 ng/mL.

For `COCCOc1cc2ncnc(Sc3nnc(NC(=O)Nc4cccc(Br)c4)s3)c2cc1OCCOC`, the IC50 in data set [1] is 22 nM; in data set [2], over 10000 nM.

`C=CC(=O)Nc1nnc(Sc2ncnc3cc(OCCOC)c(OCCOC)cc23)s1`: the half-inhibitory concentration (IC50) in data set [1] and in data set [2] was over 10000 nM in each case.

As to `COc1cc2ncnc(Sc3nc(C)cs3)c2cc1OC`, the concentration for half-maximal inhibition (IC50) in data set [1] was 3680 nM; in data set [2] it was over 10000 nM.

Turning to `COc1cc2ncnc(Sc3nccs3)c2cc1OCCCN1CCOCC1`, the IC50 is 1020 nM in data set [1] and over 10000 nM in data set [2].

`COc1cc2c(N3CCN(C(=O)Nc4ccc(OC(C)C)cc4)CC3)ncnc2cc1OCCCN1CCCCC1` [TANDUTINIB] showed an IC50 in data set [1] of 55 nM.

For the compound `COc1cc2ncnc(Sc3nc(C)c(CC(=O)NCc4ccc(Cl)cc4)s3)c2cc1OC`, the IC50 in data set [1] and in data set [2] was over 10000 nM in each case.

For `COc1cc2c(Sc3nccs3)ncnc2cc1OCCN1CCCC1`, the half-inhibitory concentration (IC50) in data set [1] was 1600 nM; in data set [2], over 10000 nM.

Consider `COc1cc2ncnc(Sc3nccs3)c2cc1OC`, for which the IC50 was 7 nM in data set [3], 1140 nM in data set [1] and over 10000 nM in data set [2].

With `COc1cc2ncnc(Sc3nccs3)c2cc1OCCCN(C)C`, the IC50 in data set [1] is 1130 nM; in data set [2] it was over 10000 nM.

Take `COCCOc1cc2ncnc(Sc3nc(CC(=O)Nc4cccc(Cl)c4)cs3)c2cc1OCCOC`: the IC50 in data set [1] is 3200 nM; in data set [2], over 10000 nM.

On to `COCCOc1cc2ncnc(Sc3nc(C)c(CC(=O)Nc4ccc(C(F)(F)F)cc4)s3)c2cc1OCCOC`, for which the IC50 in data set [1] is 27 nM; in data set [2] it was over 10000 nM.

As for `COc1cc2ncnc(Sc3nccs3)c2cc1OCCN1CCCCC1`, the IC50 in data set [1] was 1610 nM; in data set [2], over 10000 nM.

As to `COCCOc1cc2ncnc(Sc3nc(C)c(CC(=O)Nc4cccc(C(F)(F)F)c4)s3)c2cc1OCCOC`, the concentration for half-maximal inhibition (IC50) in data set [1] is 25 nM; in data set [2], over 10000 nM.

As to `COCCOc1cc2ncnc(Sc3nc(CC(=O)Nc4cccc(C(F)(F)F)c4)cs3)c2cc1OCCOC`, the IC50 in data set [1] is 830 nM; in data set [2], over 10000 nM.

Consider `COc1cc2ncnc(Sc3nc(C)c(CC(=O)Nc4cccc(C(F)(F)F)c4)s3)c2cc1OC`, for which the IC50 in data set [1] is 20 nM; in data set [2], over 10000 nM.

Take `COc1cc2ncnc(Sc3nccs3)c2cc1OCCN1CCOCC1`: the IC50 in data set [1] is 2950 nM; in data set [2], over 10000 nM.

With `COCCOc1cc2ncnc(Sc3nc(C)c(CC(=O)NC4CC4)s3)c2cc1OCCOC`, the half-inhibitory concentration (IC50) in data set [1] was 2420 nM; in data set [2] it was over 10000 nM.

For `COCCOc1cc2ncnc(Sc3nnc(NC(C)=O)s3)c2cc1OCCOC`, the figures for the IC50 in data set [1] and in data set [2] were over 11000 nM and over 10000 nM, respectively.

Regarding `COCCOc1cc2ncnc(Sc3nc(C)c(CC(=O)Nc4nc5ccc(OC)cc5s4)s3)c2cc1OCCOC`, the IC50 in data set [1] is 1900 nM; in data set [2], over 10000 nM.

For `C#Cc1cccc(NC(=O)Nc2nnc(Sc3ncnc4cc(OCCOC)c(OCCOC)cc34)s2)c1`, in data set [4], the inhibition in vivo at 50 mg/kg is under 50%. In addition, the IC50 in data set [1] is 5 nM; in data set [2], over 10000 nM.

As to `COc1cc2c(Sc3nccs3)ncnc2cc1OCCCN1CCOCC1`, the IC50 in data set [1] was 1150 nM; in data set [2], over 10000 nM.

Regarding `COc1cc2ncnc(Sc3nc(C)c(CC(=O)Nc4cccc(Cl)c4)s3)c2cc1OC`, the concentration for half-maximal inhibition (IC50) in data set [1] was 450 nM; in data set [2] it was over 10000 nM.

In the case of `COCCOc1cc2ncnc(Sc3nc(C)c(CC(=O)Nc4cc(C)cc(C)c4)s3)c2cc1OCCOC`, the IC50 in data set [1] was 625 nM; in data set [2], over 10000 nM.

Broadly, the IC50 is the midpoint of a concentration-inhibition curve. What is called Cmax is the highest concentration seen after dosing.
